The text below walks through data of ChEMBL document CHEMBL1149277, “Antiestrogen binding site and estrogen receptor mediate uptake and distribution of 4-hydroxytamoxifen-targeted doxorubicin-formaldehyde conjugate in breast cancer cells” (J Med Chem, 2004).

The nature of data set [1]: Growth inhibition of ER expressing Rtx6 cells after 4 hrs. Type of data set: functional. The conditions noted are these: Homo sapiens.
Data set [2] has as its system MCF7. The data set is described as follows: Drug uptake in ER expressing MCF7 cells. Type of data set: ADME, cell-based. Particulars: human; call rule not given here. In outline: (§1)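 Cells adhered overnight at 450000 per well, then were exposed to 0.5 µM drug for 1 h (uptake also at 20 and 40 min). They were trypsinized, washed cold, and held on ice in serum-free, phenol red-free RPMI. Flow cytometry: excitation 488 nm, emission 570–600 nm, 10000 cells, mean fluorescence minus drug-free background. Settings were fixed per cell line.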

Data set [3] concerns MCF7. The data set is described as follows: Drug uptake in MCF7 cells at 500 nM for 1 hr relative to MDA-MB-435 cells. Type of data set: ADME, cell-based. Particulars: human, mcf7, 1 h, 0.5 µM. In short, it runs like this:
as §1

The target in data set [4] is T1, Anti-estrogen binding site (AEBS) (Homo sapiens) (UniProt Q15125+Q9UBM7). The data set is described as follows: Displacement of 0.05 nM [3H]tamoxifen from AEBS in MCF7 cell lysate relative to E/Z-4-hydroxytamoxifen. The format is cell-free. In outline: (§2)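 AEBS source: MCF-7 cell lysate (sonicated, 12000g supernatant, diluted to 2.0 mg/mL protein, pH 7.4 lysis buffer with molybdate and protease inhibitors). [3H]tamoxifen at 5, 0.5 or 0.05 nM, with 1000 nM estradiol to saturate ER, plus cold competitor; 18 h at 4 °C. Dextran-coated charcoal strip, scintillation counting. Binding expressed relative to E/Z-4-OHT from reduction of bound tritium; competitors in duplicate.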

The target in data set [5] is T1, Anti-estrogen binding site (AEBS) (Homo sapiens). The data set is described as follows: Displacement of 0.5 nM [3H]tamoxifen from AEBS in MCF7 cell lysate relative to E/Z-4-hydroxytamoxifen. The format is cell-free. In short, it runs like this:
as §2

For data set [6] the target is unchanged. The data set is described as follows: Displacement of 5 nM [3H]tamoxifen from AEBS in MCF7 cell lysate relative to E/Z-4-hydroxytamoxifen. Type of data set: cell-free. In short, it runs like this:
as §2

Data set [7] shares this target. The data set is described as follows: Binding affinity at AEBS. Type of data set: protein-complex assay. In outline:
as §2

The nature of data set [8]: Drug uptake in ER expressing Rtx6 cells at 500 nM. Type of data set: ADME, cell-based. The conditions noted are these: human, 0.5 µM. In short, it runs like this: as §1
Data set [9] deals with MDA-MB-231 (Homo sapiens). The data set is described as follows: Drug uptake in MDA-MB-231 cells at 500 nM for 1 hr relative to MDA-MB-435 cells. The conditions noted are these: mda-mb-231, 1 h, 0.5 µM.
Data set [10] can be described thus: Drug uptake in MCF7/Adr cells at 500 nM. Type of data set: ADME, cell-based. The conditions noted are these: human, nci/adr-res, 0.5 µM. In short, it runs like this: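 MCF-7/Adr cells in log phase (RPMI 1640, 10% FBS), plated 450000 cells/well and adhered overnight; exposed to 0.5 μM drug (from 100× DMSO/1% AcOH stock) for 20, 40, 60 min. Cells were trypsinized, quenched and resuspended in cold serum-free, phenol red free RPMI, then held on ice. Flow cytometry: ex 488 nm, em 570–600 nm, 10000 cells; mean fluorescence minus drug-free background.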

Data set [11] relates to MDA-MB-435. The data set is described as follows: Decrease in doxorubicin uptake in MDA-MB-435 cells at 10 uM after 1 hr relative to DOX-TEG-TAM. Type of data set: ADME, cell-based. Further details: scale not given: the % may be the effect or the level left. Particulars: human, mda-mb-435, 1 h. In outline:
(§3)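 Competition read by flow cytometry. MDA-MB-435 cells adhered overnight, then given 0.5 µM anthracycline for 1 h with or without tamoxifen at various concentrations (up to 10 µM). Cells trypsinized and kept cold in serum-free, phenol red-free RPMI. Excitation 488 nm, emission 570–600 nm, 10000 cells. Mean fluorescence with drug-free background subtracted.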

In data set [12] the test system is MDA-MB-435. The data set is described as follows: Decrease in DOX-TEG-TAM uptake in MDA-MB-435 cells after 1 hr. The format is ADME, cell-based. Particulars: human, mda-mb-435, 1 h. In short, it runs like this:
as §3

Data set [13] deals with MDA-MB-435. The data set is described as follows: Decrease DOX-TEG-TAM uptake in MDA-MB-435 cells at 10 uM after 1 hr relative to control. Further details: scale not given: the % may be the effect or the level left. Particulars: human, mda-mb-435, 1 h. The format is ADME, cell-based. In outline:
as §3

The test system of data set [14] is MDA-MB-435. The data set is described as follows: Decrease doxorubicin-saliform uptake in MDA-MB-435 cells at 10 uM after 1 hr relative to DOX-TEG-TAM. The format is ADME, cell-based. Set-up: scale not given: the % may be the effect or the level left. The conditions noted are these: human, mda-mb-435, 1 h. In outline:
as §3

Data set [15] is described as follows: Inhibition of DOX-TEG-TAM uptake in ER expressing Rtx6 cells. The format is cell-based. Particulars: human. In short, it runs like this: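 Rtx-6 cells in tamoxifen-free medium got 0.5 µM conjugate for 1 h with or without estradiol at various concentrations. Flow cytometry of anthracycline fluorescence: excitation 488 nm, emission 570–600 nm, 10000 cells. Mean fluorescence minus drug-free background.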

In data set [16] the test system is MDA-MB-435. The data set is described as follows: Inhibition of DOX-TEG-TAM uptake in MDA-MB-435 cells. Type of data set: cell-based. The conditions noted are these: human. In short, it runs like this: as §3

Broadly, the IC50 is the concentration needed to halve the response being measured. The compound `CC/C(=C(/c1ccc(O)cc1)c1ccc(OCCN(C)CCOCCOCCO/N=C/c2ccc(O)c(C(=O)NCN[C@H]3C[C@H](O[C@H]4C[C@](O)(C(=O)CO)Cc5c(O)c6c(c(O)c54)C(=O)c4c(OC)cccc4C6=O)O[C@@H](C)[C@H]3O)c2)cc1)c1ccccc1` registered an IC50 in [1] of 67 nM. Further, the “Relative Fluorescent Unit” value in data set [2] is listed as 25; in data set [8] it was 14. For the same compound, the Drug uptake in [3] and in data set [9] was 25% in each case. Also, the Activity in data set [4] was determined as 70%; in [5], 72%; in [6], 48%; in data set [7], 60%.
In turn, `COc1cccc2c1C(=O)c1c(O)c3c(c(O)c1C2=O)C[C@@](O)(C(=O)CO)C[C@@H]3O[C@H]1C[C@H](NCNC(=O)c2ccccc2O)[C@H](O)[C@H](C)O1` had a concentration for half-maximal inhibition (IC50) in data set [1] of 61 nM. Besides, the “Relative Fluorescent Unit” value in data set [2] is 16; in data set [10], 1.
With `CC/C(=C(\c1ccccc1)c1ccc(OCCN(C)C)cc1)c1ccccc1` [TAMOXIFEN], the Activity is on record as 8% in data set [11], “Dose-dependent effect” in [12], 47% in data set [13] and 6% in [14].
Turning to `C[C@]12CC[C@@H]3c4ccc(O)cc4CC[C@H]3[C@@H]1CC[C@@H]2O` [ESTRADIOL], the Activity entry was “Dose-dependent effect” in [15] and “Not Active” in data set [16].
